Assay outcomes from PubChem BioAssay.
hIAP block = human IAP inhibition | purified IAP, CDP-Star luminescence, 30 min | 330,000 tested, 0.12% active | P09923 | inhibition, % at 10 µM | AID 2544;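 active means inhibition reaching a set limit with compound at 10 µM in the primary screen, cut at about 35% in these data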
Target sequence (P09923 whole entry, looked up): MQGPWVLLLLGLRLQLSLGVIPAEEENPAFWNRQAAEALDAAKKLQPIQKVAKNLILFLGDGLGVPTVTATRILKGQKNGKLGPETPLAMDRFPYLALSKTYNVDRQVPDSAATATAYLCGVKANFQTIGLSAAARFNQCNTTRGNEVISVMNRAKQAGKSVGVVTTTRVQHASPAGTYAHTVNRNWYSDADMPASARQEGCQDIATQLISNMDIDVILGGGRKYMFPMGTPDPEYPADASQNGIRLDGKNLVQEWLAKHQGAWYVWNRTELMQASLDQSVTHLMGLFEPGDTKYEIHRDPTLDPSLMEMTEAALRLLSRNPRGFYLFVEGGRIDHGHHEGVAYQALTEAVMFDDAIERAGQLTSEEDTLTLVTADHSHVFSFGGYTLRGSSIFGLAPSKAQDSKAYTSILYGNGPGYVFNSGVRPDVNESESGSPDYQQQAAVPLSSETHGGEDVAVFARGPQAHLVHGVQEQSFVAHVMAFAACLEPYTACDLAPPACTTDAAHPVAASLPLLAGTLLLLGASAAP
bIAP act = intestinal alkaline phosphatase (bovine) activation | 200,000 tested, 0.17% active | activation factor at 20 µM | purified bovine IAP, CDP-star luminescence, 30 min; hits give high values; fold of DMSO-control signal, blank-subtracted;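 active means activation factor of 2 or more at 20 µM, a signal rise over negative controls twice the positive control's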
hIAP activ = human IAP activation | 330,000 tested, 0.16% active | P09923 | activation factor at 10 µM | purified human IAP, CDP-Star luminescence, 30 min; hits give high values; 1 = vehicle-only enzyme, 0 = enzyme-free background;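 active means activation factor of the enzyme at least 2-fold when tested at 20 µM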
mIAP act = mouse IAP activation; muIAP, CDP-Star luminescence, 30 min; hits give high values; 1 = vehicle-only enzyme signal, 0 = enzyme-free wells; activation factor at 10 µM; 330,000 tested, 0.24% active; AID 2805;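 active means activation factor of at least 2 at 20 µM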
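System: Mouse IAP enzyme | Also added: CDP-Star substrate | Dosing: Compounds dispensed in DMSO | Schedule: 30 min enzyme-substrate-compound incubation at room temperature | Technique: Chemiluminescence readout | Control set: DMSO-only wells and no-enzyme negative control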
mIAP block = mouse IAP inhibition; inhibition, % at 10 µM; purified mouse IAP, CDP-Star luminescence, 30 min; 330,000 tested, 0.2% active; AID 2806;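 active means inhibition of at least 40% at 10 µM in the primary screen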
bIAP inh = blocks bovine intestinal alkaline phosphatase activity; purified bovine IAP, CDP-star luminescence, 30 min; inhibition, % at 20 µM; 190,000 tested, under 10 active; AID 1019;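 active means over 50% inhibition of intestinal alkaline phosphatase at 20 µM in the single-dose screen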
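System: purified bovine intestinal alkaline phosphatase (IAP) enzyme; Input: IAP diluted 1/65,000,000 in the well; Measured by: CDP-star luminescence signal; Compound dosing: 20 µM single dose; Incubation: 30 min reaction at room temperature.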
Each line names hits and unclear results; the compound was inactive in the other large screens. Compounds with a hit are over-represented: about 0.77% of the library has one in this group of screens.

C[C@H](CO)N1C[C@H](C)[C@@H](CN(C)S(C)(=O)=O)Oc2ccc(NC(=O)Nc3ccc(C(F)(F)F)cc3)cc2C1=O	mIAP act 2.3 (no result: bIAP act, bIAP inh)
CCN(C(=O)CSc1nnc(C)c(=O)[nH]1)c1cccc2ccccc12	none (no result: bIAP act, bIAP inh)
COC(=O)c1cc(NC(=O)Nc2ccccc2)ccc1Cl	mIAP act 2.5
COc1ccc(/C(C)=N/Nc2ccc(C(=O)O)cc2)cc1OC	hIAP activ 2.1
CSc1ccc(CCNC(=O)c2cc(-c3ccccc3)c(N3CCOCC3)s2)cc1	mIAP act 2.37 (no result: bIAP act, bIAP inh)
O=[N+]([O-])c1ccc(S(=O)(=O)N2CCC3(CC2)OCCN3S(=O)(=O)c2cccs2)cc1	none (no result: bIAP act, bIAP inh)
COc1ccc(C(=O)N2CCC2)cc1S(=O)(=O)NCc1ccc(Cl)cc1	none (no result: bIAP act, bIAP inh)
COc1ccccc1N(CC(=O)Nc1ccccc1C(=O)N1CCOCC1)S(C)(=O)=O	none (no result: bIAP act, bIAP inh)
O=C(NC1CCCC1)c1sc(=S)n2c1[nH]c(=O)c1ccccc12	none
CSCCC(NC(=O)COc1ccccc1)C(=O)N(C)CC(=O)Nc1c(C)cccc1C (stereo unspecified)	none (no result: bIAP act, bIAP inh)
COc1ccc(NC(=O)Nc2ccc3c(c2)N(C)C(=O)CS3)cc1Cl	none
CC(=O)c1ccc2c(c1)c(C#N)c1ccccc1[n+]2[O-]	none (no result: bIAP act, bIAP inh)
COc1ccc(N=C2NC(=O)/C(=C\C=C\c3ccco3)S2)cc1	none
CC[N+]1(CC(O)COC2CC(C)CC(C)(C)C2)CCOCC1 (stereo unspecified)	none (no result: bIAP act, bIAP inh)
C[C@H](CO)N1C[C@H](C)[C@@H](CN(C)S(C)(=O)=O)Oc2ccc(NC(=O)Nc3ccc4c(c3)OCO4)cc2C1=O	none (no result: bIAP act, bIAP inh)
O=C(CCc1ccccc1Cl)Nc1cccc(S(=O)(=O)N2CCCC2)c1	none (no result: bIAP act, bIAP inh)
FC(F)(F)c1ccc(NC(=S)NCc2ccccc2)cc1	mIAP act 2
Cc1ccc(N/C(N)=N/c2nc(CSc3nnc(C)s3)cc(=O)[nH]2)c(C)c1	bIAP act 2.1
CCC1=NN2C(=N)/C(=C/c3c(C)nn(-c4ccccc4)c3Cl)C(=O)N=C2S1	none
CC(OC(=O)c1ccc(Cl)c([N+](=O)[O-])c1)C(=O)N1CCN(Cc2ccccc2)CC1 (stereo unspecified)	none (no result: bIAP act, bIAP inh)
Cn1c(-c2ccc3c(c2)OCO3)cnc1NCc1ccc(Cl)cc1	bIAP act 6.4
CCC(=O)Nc1cccc(C2=NN(c3ccccc3)C(c3ccc(OC)cc3)C2)c1 (stereo unspecified)	mIAP act 2.73 (no result: bIAP act, bIAP inh)
Cn1cc(/C=C(\NC(=O)c2ccccc2Cl)C(=O)NCCCN2CCOCC2)c2ccccc21	none (no result: bIAP act, bIAP inh)
COc1ccc(C(=O)NC2CCCc3c2cnn3-c2cc(F)cc(F)c2)c(OC)c1OC (stereo unspecified)	none (no result: bIAP act, bIAP inh)
CC(=O)N1c2ccc(S(=O)(=O)N3CCC(C(=O)Nc4cccc(C(F)(F)F)c4)CC3)cc2CC1C (stereo unspecified)	mIAP act 2.4 (no result: bIAP act, bIAP inh)
COc1ccc(Cl)cc1C(=O)NNC(=O)CNC(=O)c1ccc(C)s1	none (no result: bIAP act, bIAP inh)
CC(C)(C)c1ccc(NC(=O)Nc2ccc(F)cc2)cc1	mIAP act 2.19
O=C(Nc1ccccc1)Nc1nc(-c2ccc(F)c(F)c2)cs1	mIAP act 2.5 (no result: bIAP act, bIAP inh)
O=C(NN1C(=O)/C(=C/c2cc([N+](=O)[O-])ccc2O)SC1=S)c1ccccc1O	mIAP block 51.3 (no result: bIAP act, bIAP inh)
CC(NC(=O)c1cccc(F)c1)C1CC2CCC1C2 (stereo unspecified)	none (no result: bIAP act, bIAP inh)
CCO[C@@H]1OC(C(=O)N2CCN(Cc3ccc4c(c3)OCO4)CC2)=C[C@H](c2cn(C(C)=O)c3ccccc23)[C@H]1CCCO	mIAP block 43
O=C(Nc1ccc(Br)cc1)Nc1ccccc1F	mIAP act 2.2
Clc1cccc(Cl)c1CSc1nnc(-c2ccncc2)s1	hIAP activ 2.1 (no result: bIAP act, bIAP inh)
O=C(Nc1cccc(C(=O)Nc2cccc(Br)c2)c1)c1ccccc1	none (no result: bIAP act, bIAP inh)
CC(=O)NNC(=S)NC(=O)C(c1ccccc1)c1ccccc1	bIAP act 2.7
NS(=O)(=O)c1ccc(CCNC(=O)CNC(=O)c2ccc(Br)o2)cc1	none (no result: bIAP act, bIAP inh)
CCc1ccccc1NC(=S)NC1CC2CCCC(C1)N2Cc1cccs1 (stereo unspecified)	mIAP act 2.4
CC1(c2ccc(OC(F)F)cc2)NC(=O)N(CC(=O)c2ccc3c(c2)OCO3)C1=O (stereo unspecified)	none (no result: bIAP act, bIAP inh)
CC(C)N1C(=S)SC(C)(C)C1NO (stereo unspecified)	bIAP act 2.1
CCCN(C(=O)CSCc1c(C)noc1C)c1c(N)n(Cc2ccccc2)c(=O)[nH]c1=O	none (no result: bIAP act, bIAP inh)
COc1cccc(NCc2cc3c(C(C)(C)C)nn(-c4ccccc4)c3[nH]c2=O)c1	bIAP act 3.8
CC(=O)NC(=S)NNC(=O)CCc1ccccc1	bIAP act 2.2
COC(=O)c1ccccc1N1C(=O)C2C(C1=O)[C@H]1C=C[C@@H]2C1 (stereo partly specified)	mIAP block 50.3
CC1CCCN(C(C(=O)Nc2ccc3c(c2)OCO3)c2ccccc2)C1 (stereo unspecified)	bIAP act 2.1
O=C(Cc1ccccc1Cl)Nc1cccc(S(=O)(=O)N2CCCCCC2)c1	mIAP act 2.1 (no result: bIAP act, bIAP inh)
Cn1c(CN2CCCCC2)nc2cc(NC(=O)c3ccccc3)ccc21	none
Cc1noc(-c2ccccc2)c1NC(=O)Nc1ccc(Cl)cc1	mIAP act 3.1 (no result: bIAP act, bIAP inh)
CCc1cccc(NC(=O)C2CCN(S(=O)(=O)c3ccc4c(c3)CC(C)N4C(C)=O)CC2)c1 (stereo unspecified)	mIAP act 2.2 (no result: bIAP act, bIAP inh)
CCCCCC/C=N/Nc1nnc(Cc2ccccc2)c(=O)[nH]1	none (no result: bIAP act, bIAP inh)
COc1cccc(-c2nn(-c3ccccc3)cc2C(=O)OCC(=O)Nc2ncc(Cl)cc2Cl)c1	bIAP act 2
CCOC(=O)c1ccc(NC(=S)NCCC2=CCCCC2)cc1	mIAP act 2.62
Cc1cccc(C)c1OCc1cc(C(=O)N2CCN(c3ccc(F)cc3)CC2)no1	none (no result: bIAP act, bIAP inh)
C[C@@H]1CN([C@@H](C)CO)C(=O)Cc2cc(NC(=O)Nc3cccc4ccccc34)ccc2O[C@@H]1CN(C)Cc1ccc(C(F)(F)F)cc1	mIAP act 2.1 (no result: bIAP act, bIAP inh)
Cc1nn(Cc2ccc(Cl)cc2Cl)c(C)c1NC(=O)c1sc2ccccc2c1Cl	none
FC(F)(F)c1cccc(NC(=S)NC2CCCC2)c1	mIAP act 2.6
Cc1ccc(NS(=O)(=O)c2ccc(NC(=O)c3cccs3)cc2)c(C)c1	none
COc1ccc(C2=NOC(Cn3nc(-c4ccccc4)cc3C(=O)NCc3cccs3)C2)cc1 (stereo unspecified)	mIAP act 2.9 (no result: bIAP act, bIAP inh)
CCC(C)C(NC(=O)CCC(=O)OCC(=O)[C@@]1(O)CCC2[C@@H]3CCC4=CC(=O)C=C[C@]4(C)C3[C@@H](O)C[C@@]21C)C(=O)O (stereo partly specified)	none (no result: bIAP act, bIAP inh)
Cc1cc(C(=O)CCC(=O)N(C)CC(=O)Nc2ccccc2Br)c(C)s1	none (no result: bIAP act, bIAP inh)
COC(=O)N/N=C(C)\C=C\c1ccco1	bIAP act 6.4
Nc1ccc2nc(CCCCCCCCc3nc4ccc(N)cc4[nH]3)[nH]c2c1	bIAP act 2
